Results as given in ChEMBL document CHEMBL4002637, “Synthesis, characterization, in vitro SAR and in vivo evaluation of N,N'bisnaphthylmethyl 2-alkyl substituted imidazolium salts against NSCLC” (Bioorg Med Chem Lett, 2017).
Active and inactive are the calls of the source. The rule behind the calls is not given here.

Assays:
NCI-H460 [1] = experiment: Growth inhibition of human NCI-H460 cells after 24 hrs by SRB assay; type: functional; settings: NCI-H460, 24 h
NCI-H460 [2] = experiment: Induction of apoptosis in human NCI-H460 cells assessed as morphological changes at 40 uM up to 3 hrs by Annexin V-FITC/propidium iodide staining based fluorescence microscopic method; type: functional, cell-based
NCI-H1975 [3] = experiment: Antiproliferative activity against human NCI-H1975 cells using 1% DMSO/water compound formulation after 72 hrs by MTT assay; type: functional, cell-based; settings: NCI-H1975, 72 h
Outline: (§1)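 MTT anti-proliferation on NSCLC lines. Compounds dissolved in DMSO, diluted with water to 1% DMSO, then into growth medium (max 0.032% DMSO on cells); or dissolved in 10% (w/v) 2-HPβCD in water, then diluted (max 0.008% w/w 2-HPβCD in wells; vehicle controls at 0.008%). IC50 = concentration giving 50% loss of viability versus control cells. Cisplatin dissolved in water with stirring.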

NCI-H226 = experiment: Growth inhibition of human NCI-H226 cells after 24 hrs by SRB assay; type: functional; settings: NCI-H226, 24 h
NCI-H460 [4] = experiment: Induction of apoptosis in human NCI-H460 cells at 40 uM up to 1 hr using 1% DMSO/water compound formulation by Annexin V-FITC/propidium iodide staining based fluorescence microscopic method; type: functional, cell-based
NCI-H460 [5] = experiment: Antiproliferative activity against human NCI-H460 cells using 1% DMSO/water compound formulation after 72 hrs by MTT assay; type: functional, cell-based; settings: NCI-H460, 72 h; outline: as §1
NCI-H322M = experiment: Growth inhibition of human NCI-H322M cells after 24 hrs by SRB assay; type: functional
NCI-H1975 [6] = experiment: Potency index, ratio of compound cisplatin IC50 to compound IC50 for human NCI-H1975 cells using 1% DMSO/water compound formulation; type: functional
Mus musculus [7] = experiment: Acute toxicity in C57BL/6 mouse assessed as weight regain at 20 mg/kg, ip administered as 20% 2HPbetaCD formulation measured on day 4 to 14 post dose; type: organism-based; settings: in vivo
Outline: (§2)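 Female/male not stated; C57BL/6 mice received 20 mg/kg IP on day zero in 100 μL of 20% (w/v) 2-HPβCD, then a second 15 mg/kg IP dose on day fourteen. Vehicle controls got 100 μL of 20% 2-HPβCD IP on days 0, 7, 14, 21, 25 and 29. Body weight and behaviour were monitored throughout, with survival plotted Kaplan-Meier.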

[8] = Solubility of the compound in 1% DMSO/water solution; type: physicochemical; settings: buffer
A549 [9] = experiment: Growth inhibition of human A549 cells assessed as cell growth at 10 uM after 24 hrs by SRB assay relative to control; type: functional; settings: A549, 24 h, read-out: Activity
Outline: (§3)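 NCI DTP one-dose screen: cells plated at density set by doubling rate, incubated overnight, then exposed to compound at 10 μM for 24 hours. Growth percentage from protein density at end versus start of experiment, relative to initial cell number.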

Bos taurus [10] = species on record: Bos taurus; experiment: Inhibition of ethidium bromide binding to calf thymus DNA assessed as at 13.3 uM using 10% 2HPbetaCD/water compound formulation by spectrofluorometric method
NCI-H460 [11] = experiment: Growth inhibition of human NCI-H460 cells assessed as cell growth at 10 uM after 24 hrs by SRB assay relative to control; type: functional; settings: NCI-H460, 24 h, read-out: Activity; outline: as §3
NCI-H460 [12] = experiment: Induction of apoptosis in human NCI-H460 cells assessed as blebbing at 40 uM after 14 hrs using 10% 2HPbetaCD/water compound formulation by Annexin V-FITC/propidium iodide staining based fluorescence microscopic method; type: functional, cell-based
Outline: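 Annexin V-FITC/propidium iodide staining of H460 cells in 6-well plates. Compound given in 10% (w/v) 2-HPβCD aqueous solution. Imaged at 12, 14, 17 and 20 h with 20× objective as merged transmitted, green and red channels. Controls: 2-HPβCD and cisplatin, 20 h.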

NCI-H522 = experiment: Growth inhibition of human NCI-H522 cells assessed as cell growth at 10 uM after 24 hrs by SRB assay relative to control; type: functional; settings: NCI-H522, 24 h, read-out: Activity; outline: as §3
Mus musculus [13] = experiment: Acute toxicity in C57BL/6 mouse assessed as lethargic movement at 20 mg/kg, ip administered as 20% 2HPbetaCD formulation on day 1 followed by redosing with 15 mg/kg, ip on day 14 measured on day 15 post first dose; type: organism-based; settings: in vivo; outline: as §2
Mus musculus [14] = experiment: Acute toxicity in C57BL/6 mouse assessed as weight loss at 20 mg/kg, ip administered as 20% 2HPbetaCD formulation on day 1 followed by redosing with 15 mg/kg, ip on day 14 relative to control; type: organism-based; settings: in vivo
Outline: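 C57BL/6 mice given IP 100 μL of 20 mg/kg (based on 20 g mean mass) in 20% w/v 2-HPβCD on day 0, then 15 mg/kg on day 14. Vehicle mice received 2-HPβCD on days 0, 7, 14, 21, 25 and 29. Body weight, behaviour and survival monitored.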

HCC827 [15] = experiment: Antiproliferative activity against human HCC827 cells using 1% DMSO/water compound formulation after 72 hrs by MTT assay; type: functional, cell-based; settings: HCC827, 72 h; outline: as §1
A549 [16] = experiment: Growth inhibition of human A549 cells after 24 hrs by SRB assay; type: functional; settings: A549, 24 h
Bos taurus [17] = species on record: Bos taurus; experiment: Binding affinity to calf thymus DNA assessed as increase in viscosity at 10 to 70 uM using 1% DMSO/water compound formulation by Ostwald viscometric method
A549 [18] = experiment: Antiproliferative activity against human A549 cells using 10% 2-HPbetaCD compound formulation after 72 hrs by MTT assay; type: functional, cell-based; settings: A549, 72 h; outline: as §1
Bos taurus [19] = species on record: Bos taurus; experiment: Inhibition of ethidium bromide binding to calf thymus DNA assessed as at 13.3 uM using 1% DMSO/water compound formulation by spectrofluorometric method
[20] = Solubility of the compound in 10% 2-HPbetaCD/water solution; type: physicochemical; settings: buffer
HOP-62 = experiment: Growth inhibition of human HOP62 cells assessed as cell growth at 10 uM after 24 hrs by SRB assay relative to control; type: functional; settings: HOP-62, 24 h, read-out: Activity; outline: as §3
NCI-H460 [21] = experiment: Disruption of mitochondrial membrane potential in human NCI-H460 cells at 20 uM up to 30 mins using […] by JC1/DAPI staining based confocal microscopic method; type: functional, cell-based
NCI-H23 = experiment: Growth inhibition of human NCI-H23 cells assessed as cell growth at 10 uM after 24 hrs by SRB assay relative to control; type: functional; settings: NCI-H23, 24 h, read-out: Activity; outline: as §3
HCC827 [22] = experiment: Antiproliferative activity against human HCC827 cells using 10% 2-HPbetaCD compound formulation after 72 hrs by MTT assay; type: functional, cell-based; settings: HCC827, 72 h; outline: as §1
EKVX = experiment: Growth inhibition of human EKVX cells after 24 hrs by SRB assay; type: functional
[23] = read-out: LC50 (the source's name)

SMILES: CCc1n(Cc2ccc3ccccc3c2)cc[n+]1Cc1ccc2ccccc2c1.[Br-]
- GI50 (NCI-H460 [1]): 724 nM
- TGI (NCI-H460 [1]): 2150 nM
- CC50 (NCI-H460 [1]; [23]): 2150 nM
- Activity (NCI-H460 [2]): inactive
- IC50 (NCI-H1975 [3]): 660 nM
- GI50 (NCI-H226): 1080 nM
- LC50 (NCI-H226): 3820 nM
- TGI (NCI-H226): 3820 nM
- Activity (NCI-H460 [4]): Active
- IC50 (NCI-H460 [5]): 920 nM
- GI50 (NCI-H322M): 2120 nM
- LC50 (lethal concentration 50%) (NCI-H322M): 6710 nM
- TGI (NCI-H322M): 6710 nM
- Ratio IC50 (NCI-H1975 [6]): 15
- Activity (Mus musculus [7]): Toxic
- solubility [8]: Soluble
- growth at 10 µM (A549 [9]): 28.5%
- inhibition (Bos taurus [10]): inactive
- growth at 10 µM (NCI-H460 [11]): 5.54%
- Activity (NCI-H460 [12]): Active
- growth at 10 µM (NCI-H522): -25.4%
- Activity (Mus musculus [13]): Toxic
- Activity (Mus musculus [14]): 6%
- IC50 (HCC827 [15]): 1150 nM
- GI50 (A549 [16]): 2590 nM
- TGI (A549 [16]): 13900 nM
- CC50 (A549 [16]; [23]): 57900 nM
- Activity (Bos taurus [17]): inactive
- IC50 (A549 [18]): 2340 nM
- inhibition (Bos taurus [19]): inactive
- solubility [20]: > 4400 µg/mL
- growth at 10 µM (HOP-62): 11.9%
- Activity (NCI-H460 [21]): Active
- growth at 10 µM (NCI-H23): -14.6%
- IC50 (HCC827 [22]): 970 nM
- GI50 (EKVX): 766 nM
- LC50 (EKVX): 35800 nM
- TGI (EKVX): 5550 nM
